According to ChEMBL document CHEMBL4513216, “Probing the Open Global Health Chemical Diversity Library for Multistage-Active Starting Points for Next-Generation Antimalarials” (ACS Infect Dis, 2020):

Assay: Toxicity liver stage against HepG2, at 10uM
Format: cell-based
Parameters: test concentration 10 uM, cell line HepG2-A16-CD81EGFP
Conditions: human, HepG2-A16-CD81EGFP cells; read-out: INHIBITION
Summary of the method: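 Uninfected HepG2-A16-CD81EGFP cells, 3 × 10^3 per well, 1536-well, plated on prespotted compound at 10 μM final, parasite-free screening media added to match infected plates; puromycin 10 μM positive, DMSO 0.5% negative; run in parallel with 48 h PbLuc assay at 37 °C, 5% CO2; viability by CellTiter-Glo luminescence, normalized to controls.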

Compound	cytotoxicity at 10 µM [%]
CCc1cnc(N)nc1NCCn1cc(Cl)cn1	1.5
Cc1cc(C)nc(NC(=O)NCCCSc2nncn2C)n1	1.74
c1ccc(C2CCCN2C2CSCCSC2)nc1 (configuration not stated)	-3.77
Cc1oncc1C(=O)N1CCC2(CCN(Cc3cccc(F)c3)C2=O)C1 (configuration not stated)	-142
O=C(NCC1(O)CCc2ccccc21)Nc1ccc2c(c1)OCO2 (configuration not stated)	-11.2
COCC(=O)NC(c1ccccc1)c1ccc2c(c1)CCCO2 (configuration not stated)	-1.83
Cc1ccc(OCC(=O)N2CCOCC(O)(CN3CCCC3)C2)cc1C (configuration not stated)	-4.05
CCOCCn1nc(C)cc1C(=O)N1CC(C)(C)[C@@](C)(O)C1	0.301
CCc1ocnc1C(=O)N1CCCC1c1noc(C)n1 (configuration not stated)	-8.77
COc1ncccc1C(=O)N1CCCC1c1c(C)nn(C)c1Cl (configuration not stated)	-9.35
Cc1nc(C)n(C2CCCN(C(=O)c3ccc(N(C)C)nn3)C2)n1 (configuration not stated)	0.722
Cc1noc(C)c1CN1CCn2cc(CN3CCCC3)nc2C1	5.37
c1cnc(N2CCCC3(CCN(CC4CCC4)C3)C2)nc1 (configuration not stated)	-82.8
CCN(C)c1ccc(CNC(=O)c2cc(C(N)=O)cs2)cc1F	6.36
Cc1noc(C)c1CN1CCn2c(CN3CCN(C)CC3)cnc2C1	8.98
COc1cc(N2C[C@@H]3COC[C@]3(COCc3ccncc3)C2)ncn1	-72.4
O[C@@H]1CCN(CC2CCOC2)[C@H]1Cc1cccnc1 (some centres not stated)	-8.56
C=C(C)CN(CC)S(=O)(=O)c1ccccc1C#N	-17.1
Cc1nsc(C(=O)N2CCc3ccccc3C2)n1	5.86
CCOC(=O)C1(CCOC)CCN(Cc2nccn2CC)CC1	6.77
c1ccc(-n2nnnc2CN2CCCC(Cn3cncn3)C2)cc1 (configuration not stated)	0.962
CC(C)NC(=O)N1CCC2(CCC(=O)N2CCN(C)C)CC1	-7.13
Cc1nc(CN2CCOC3(CCCC3)C2)no1	-6.65
CO[C@H]1CN(S(=O)(=O)c2ccc(C)cc2)C[C@@]12CCCO2	-0.479

Compound	cytotoxicity at 10 µM [%]
Cc1nn(C)c(N(C)C)c1CNC(C)Cc1c(F)cccc1F (configuration not stated)	-1.03
COc1ccccc1CN(C)c1nccc(-c2cn(C)nc2C)n1	53.8
COc1ccccc1C(=O)N1CCN(C(=O)Cc2ccccn2)CC1	-7.57
CCc1noc(C(C)N(C)Cc2cc(Br)ccc2OC)n1 (configuration not stated)	-5.04
CCCN1CCCC2(CCN(Cc3cncn3C3CCCC3)C2)C1=O (configuration not stated)	-13
Cc1noc(C)c1CN1CCCC2(CCN(C(=O)C3CC3)C2)C1 (configuration not stated)	2
COCCCN1C(=O)CC[C@H]2CN(c3cc(C(N)=O)ccn3)CC[C@H]21	4.12
CCNc1ncc(C(=O)NCc2ccc3nsnc3c2)cn1	2.34
O=C(NCCCn1cccn1)NCC(c1ccco1)N1CCCC1 (configuration not stated)	-13.3
Cc1cc(NC(N)=O)ccc1OCC(F)(F)F	-0.883
Cn1cnnc1C1CCCN(C(=O)NCCCn2cccn2)C1 (configuration not stated)	-5.42
CC(=O)N1CCc2c(nc(-c3ccccn3)nc2N(C)CC(O)CO)C1 (configuration not stated)	-12.2
COCC(C)NC(=O)c1nnn(-c2ccc(F)cc2)n1 (configuration not stated)	-20.6
CNC(=O)c1ccc(C2CN(C(=O)c3c[nH]nc3C)CCO2)nc1 (configuration not stated)	-19.3
O=C(c1cccnc1N1CCOCC1)N1CCCC(n2cncn2)C1 (configuration not stated)	-3.37
CCC1CCCCN1C(=O)c1ccnc(N(C)C)c1 (configuration not stated)	-0.743
O=C(c1cc(F)cc2[nH]cnc12)N1CCCCC1Cn1cccn1 (configuration not stated)	16.5
O=S(=O)(c1ccc2c(c1)OCCO2)N1CCc2ccccc2C1	-5.52
NC(=O)c1cccc(CCNCc2cnc(-c3cccs3)s2)c1	2.49
CCOCCCNC(=O)N(C)Cc1ccc(SC)c(OC)c1	-5.41
O=C(c1cccs1)N1CCN(Cc2cc(=O)c3ccccc3[nH]2)CC1	-2.93
CC(C)Oc1ncccc1CNC(=O)C1CCCN(C(=O)C2CC2)C1 (configuration not stated)	-8.57
Cc1noc(C)c1CN1CCN(C(=O)Cn2cncn2)CC1	-3.52
